L929 necroptosis: blocks zVAD induced death of L929 cells; L929 zVAD necroptosis rescue, ATP luminescence, 24 h; with zVAD 60 µM; viability rescue, % at 10 µM; 220,000 compounds, 0.38% hits; AID 1377;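 active = activation, scaled between plate controls, above about 75%, limit read from the data; inactive = activation under that limit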;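 also: 0% = zVAD with DMSO and 100% = DMSO alone without zVAD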
Mdm2 ligase inh: Mdm2 E3 ligase (human) inhibition; Q00987; cell-based MDM2 ubiquitination luciferase reporter, 2 h; 0 = plate control, 100 = twice control, blank-subtracted; signal enhancement, % at 5 µM; 210,000 compounds, 0.11% hits; AID 1230;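 active = signal enhancement of 30% or more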;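 also: luminescence tracks abundance of the self-degrading MDM2-luciferase fusion protein; higher signal means inhibition of MDM2 E3 ligase activity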
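Test system: mammalian cells stably expressing self-ubiquitinating, self-degrading MDM2 E3–luciferase fusion; Amount: 2000 cells in each well; Medium: DMEM; Schedule: 4 h settle plus 2 h compound, 37 °C; Technique: SteadyLite luciferase luminescence after 15 min room-temperature reagent incubation; Benchmarks: plate control and blank wells.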
TNF necrop inh: inhibitors of TNF-alpha induced necroptosis in Jurkat FADD-/- cells. Jurkat FADD-/- TNF necroptosis rescue, ATP luminescence, 24 h; 0 = TNF only, 100 = no-TNF cells. activation (protection from cell death), % at 10 µM. 220,000 compounds, 0.068% hits;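 active = activation, meaning protection from cell death, of at least 50% relative to plate controls; inactive = activation below 50%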;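 also: necroptosis triggered by 40 ng/mL TNF-alpha added together with compound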
Beta2AR agonist: agonists of human beta-2 adrenergic receptor inducing internalization; response, % (test concentration not listed); 340,000 compounds, 0.43% hits; P07550; Am2.2-beta2AR cells, FAP receptor internalization, flow cytometry; AID 504454;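 active = response above a set limit, near 3 SD of response in nonfluorescent compounds, cut at about 42% in these data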
Target sequence (P07550 whole entry, looked up): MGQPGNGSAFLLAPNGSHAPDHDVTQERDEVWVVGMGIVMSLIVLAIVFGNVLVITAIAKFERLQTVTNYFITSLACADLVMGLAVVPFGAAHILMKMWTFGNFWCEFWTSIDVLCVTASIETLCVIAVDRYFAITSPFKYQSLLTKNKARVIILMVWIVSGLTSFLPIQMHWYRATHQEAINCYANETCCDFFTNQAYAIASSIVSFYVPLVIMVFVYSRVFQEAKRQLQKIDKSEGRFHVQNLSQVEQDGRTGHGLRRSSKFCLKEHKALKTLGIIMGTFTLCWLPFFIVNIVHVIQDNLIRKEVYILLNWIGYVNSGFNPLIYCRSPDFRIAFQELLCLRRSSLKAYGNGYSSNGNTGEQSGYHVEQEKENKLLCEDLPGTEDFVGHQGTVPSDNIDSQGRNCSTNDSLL
Dynein cargo inh: blocks dynein driven cargo transport along microtubules; 3617.4 mouse cells, GR-EGFP nuclear translocation imaging; test concentration mostly 20 µM; stimulated with dexamethasone, 1 µM; active compounds read low; z-score, hits read low; 220,000 compounds, 0.47% hits;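 active = plate z-score of nuclear minus cytoplasmic receptor signal below a set negative limit, without overly bright fluorescence or cell loss, cut at about -3.5 in these data, passing the limit was not always enough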;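 also: z-score of nuclear minus cytoplasmic ring GR-EGFP intensity difference per well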
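Also added – dexamethasone, 1.0 µM final · Buffer or medium – tet-free, stripped-serum medium · Schedule – induction 48 h, compound 1 h, agonist 30 min · Detection – formaldehyde fixation, Hoechst nuclear stain, 10x automated fluorescence imaging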
zVAD death conf: confirmed blocker of zVAD induced death in L929 cells; shares compounds with L929 necroptosis; L929 zVAD-induced necroptosis rescue, ATP luminescence, 24 h; activation (protection from necroptosis), % at 10 µM; 760 compounds, 16% hits;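 active = mean protection from necroptosis of at least 50% over duplicate tests; inactive = mean protection below 50%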;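 also: 0% = cells with zVAD alone and 100% = vehicle cells without zVAD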
* hit, by the source's call; · = no result given. Most compounds without a hit are left out; they make up all but 0.97% or so of the library.

SMILES	L929 necroptosis	Mdm2 ligase inh	TNF necrop inh	Beta2AR agonist	Dynein cargo inh	zVAD death conf
COc1ccc(C=O)cc1Cn1ccnc1C	31	2	-1	0	-0.33	·
COc1ccc(OCc2nnc(NC(=O)Nc3ccccc3F)s2)cc1	83*	·	3	5	-0.43	5
CCN1CCN(Cc2ccc(NC(=O)c3cc(NC(=O)c4ccno4)cc(OC)c3)cc2C(F)(F)F)CC1	77*	8	-8	6	-0.12	73*
Cc1nc(C(=O)O)nn1-c1ccc([N+](=O)[O-])cc1	0	8	-1	1	-0.43	·
COc1cc(Cl)ccc1OCc1cc(C(=O)N(C)C2CCOC2)no1 (stereo unspecified)	·	·	·	-7	·	·
CCC1(c2ccccc2)C(=O)NCNC1=O	75*	·	1	4	-0.32	4
COC(=O)c1ccc(NC(=O)CSC2=Nc3ccccc3C3CC=NN23)cc1 (stereo unspecified)	0	0	-8	12	-0.64	·
O=C(/C=C/c1ccc(Cl)cc1)Nc1nccs1	77*	-35	30	-2	0.53	19
CCOc1ccccc1-n1c(SCC(=O)Nc2ccc(CC)cc2)nc2n[nH]c(C)c2c1=N	80*	-5	-3	·	1.6	43
CC(=O)Nc1cccc(NC(=O)Nc2ccc(C)c(Cl)c2)c1	2	-17	3	11	1.9	·
O=C(Oc1ccc(-c2cnc3ccccc3n2)cc1)c1cccc([N+](=O)[O-])c1	94*	-35	-4	-16	-0.017	2
O=C(Nc1ccc(Cc2ccncc2)cc1)c1cccc([N+](=O)[O-])c1	1	-3	2	-3	0.39	·
O=C(O)c1cccc(N/N=C/c2ccc(-c3ccccc3)cc2)c1	0	-67	-1	4	0.41	·
Cc1cc(C(=O)N/N=C/c2cccs2)n[nH]1	82*	-18	20	-1	0.37	2
C=CCn1c(SCc2ccc(C(=O)Nc3nccs3)cc2)nnc1-c1ccc(C)c(Cl)c1	103*	-3	9	15	0.068	60*
Cc1nn(C)c(N)c1-c1ccccc1	3	1	1	-2	-0.38	·
CC(=O)N(C(C)=O)c1ncc2c([nH]c3ccccc32)c1C#N	87*	-11	-11	26	0.71	44
CC(=O)Nc1ccc(S(=O)(=O)N2CCCC3CCCCC32)cc1 (stereo unspecified)	·	·	·	-2	·	·
O=C(COc1ccccc1)n1nc(-c2ccc(Cl)cc2)nc1NCc1ccco1	83*	-1	-1	0	-0.14	0
CN1CCN(c2ccc(-c3ccnn3C(=O)Nc3cccc(C(F)(F)F)c3)cc2)CC1	84*	-18	6	-1	-0.26	51*
O=C(Nc1nccs1)c1ccc(S(=O)(=O)N2CCCCC2)cc1	104*	-16	52*	-1	2.4	77*
COC(=O)c1ccc(-c2ccc(/C=N/N3C(=O)C4C5C=CC(CC5)C4C3=O)o2)cc1 (stereo unspecified)	83*	6	6	8	3.5	0
CC1CCc2nc(NC(=O)c3cc(C(C)(C)C)nn3C)sc2C1 (stereo unspecified)	-1	·	3	21	-0.78	·
COc1cc(CNC(C)(C)CO)ccc1OCC(=O)Nc1ccc(Br)cc1	84*	-6	2	5	0.65	29
COC(=O)C1C(=O)C(C(=O)/C=C/c2ccccc2)C(=O)CC1(C)C (stereo unspecified)	81*	-5	4	22	-1.1	1
SMILES	L929 necroptosis	Mdm2 ligase inh	TNF necrop inh	Beta2AR agonist	Dynein cargo inh	zVAD death conf
O=C(CSC(=S)N1CCOCC1)Nc1ccc(S(=O)(=O)Nc2ncccn2)cc1	·	·	·	1	·	·
Cc1c(C(=O)N/N=C/c2ccncc2)no[n+]1[O-]	2	-8	0	-1	-0.61	·
Cc1nn(Cc2ccc(C(=O)Nc3ccc(Br)c4cccnc34)o2)c(C)c1Br	·	·	2	·	-0.0024	·
CC1CN(S(=O)(=O)c2ccc(C(=O)Nc3nccs3)cc2)CC(C)O1 (stereo unspecified)	84*	-14	23	-6	0.53	5
CC(C)c1ccc(NC(=O)CCNC(=O)Cn2ccc3ccccc3c2=O)cc1	·	·	·	4	·	·
CC(=O)c1ccc(NC(=O)CSc2nc(C)cc(C)c2C(N)=O)cc1	1	-10	-1	-5	-0.75	·
COc1ccc(NC(=O)N2CCCCC2c2cccnc2)cc1 (stereo unspecified)	1	10	1	-3	-0.15	·

Screening data (PubChem BioAssay)
